What was measured:
[1] = tested on: Vero; experiment: Compound was tested for antiviral activity against Herpes Simplex virus Type-2(MS) in vero cells; assay type: functional, cell-based; conditions: Chlorocebus sabaeus
Outline: (§1)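 Plaque reduction in Vero cell monolayers infected with about 50 PFU of HSV-1 or HSV-2. A concentration range of compound was included in an agarose overlay and kept present throughout. Plaques were counted 3 days post-infection. IC50 is the concentration giving a plaque count 50% of untreated controls. Stocks were 10 mg/mL in Me2SO, diluted in test medium.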

[2] = tested on: Vero; experiment: Compound was tested for antiviral activity against Herpes Simplex virus Type-1(HFEM) in vero cells; assay type: functional, cell-based; conditions: Chlorocebus sabaeus; outline: as §1
[3] = tested on: MRC5; experiment: Compound was tested for antiviral activity against Herpes Simplex virus Type-1(20132) in human lung fibroblasts (MRC-5); assay type: functional
Outline: (§2)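 Virus yield reduction in MRC-5 cells infected at a multiplicity of about 1 PFU/cell. A concentration range of compound was added in culture medium after virus adsorption and kept present throughout. Supernatants were harvested 24 h post-infection and titrated on Vero cells. IC90 is the concentration reducing infectious yield by 90% versus untreated controls.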

[4] = tested on: MRC5; experiment: Compound was tested for antiviral activity against Herpes Simplex virus Type-1(HFEM) in human lung fibroblasts (MRC-5); assay type: functional; outline: as §2
[5] = tested on: MRC5; experiment: Compound was tested for antiviral activity against Herpes Simplex virus Type-2(20605) in human lung fibroblasts (MRC-5); assay type: functional; outline: as §2
[6] = tested on: MRC5; experiment: Compound was tested for antiviral activity against Herpes Simplex virus Type-2(21929) in human lung fibroblasts (MRC-5); assay type: functional; outline: as §2
[7] = tested on: MRC5; experiment: Compound was tested for antiviral activity against Herpes Simplex virus Type-2(MS) in human lung fibroblasts (MRC-5); assay type: functional; outline: as §2
[8] = tested on: MRC5; experiment: Compound was tested for antiviral activity against Herpes Simplexin human lung fibroblasts (MRC-5)in vero cells; assay type: functional
[9] = tested on: MRC5; experiment: Compound was tested for antiviral activity against Herpes Simplex virus Type-1(18189) in human lung fibroblasts (MRC-5); assay type: functional; outline: as §2
[10] = tested on: MRC5; experiment: Compound was tested for antiviral activity against Herpes Simplex virus Type-1(19407) in human lung fibroblasts (MRC-5); assay type: functional; outline: as §2
[11] = tested on: MRC5; experiment: compound was tested for antiviral activity against Herpes Simplex virus Type-1(18189) in human lung fibroblasts (MRC-5); assay type: functional; outline: as §2
[12] = tested on: MRC5; experiment: compound was tested for antiviral activity against Herpes Simplex virus Type-1(19407) in human lung fibroblasts (MRC-5); assay type: functional; outline: as §2
[13] = tested on: MRC5; experiment: compound was tested for antiviral activity against Herpes Simplex virus Type-1(20132) in human lung fibroblasts (MRC-5); assay type: functional; outline: as §2
[14] = tested on: MRC5; experiment: compound was tested for antiviral activity against Herpes Simplex virus Type-1(HFEM) in human lung fibroblasts (MRC-5); assay type: functional; outline: as §2
[15] = tested on: MRC5; experiment: compound was tested for antiviral activity against Herpes Simplex virus Type-2(17409) in human lung fibroblasts (MRC-5); assay type: functional; outline: as §2
[16] = tested on: MRC5; experiment: compound was tested for antiviral activity against Herpes Simplex virus Type-2(20605) in human lung fibroblasts (MRC-5); assay type: functional; outline: as §2
[17] = tested on: MRC5; experiment: compound was tested for antiviral activity against Herpes Simplex virus Type-2(21929) in human lung fibroblasts (MRC-5); assay type: functional; outline: as §2
[18] = tested on: MRC5; experiment: compound was tested for antiviral activity against Herpes Simplex virus Type-2(MS) in human lung fibroblasts (MRC-5); assay type: functional; outline: as §2

SMILES | IC50 [1] | IC50 [2] | further results
CCCCCOC(=O)CC(CCn1cnc2c(O)nc(N)nc21)CC(=O)OCCCCC | 3600 nM | 4200 nM | 
Nc1nc2c(ncn2COCCO)c(=O)[nH]1 [ACYCLOVIR] | 2500 nM | 3800 nM | IC90 [3]: 900 nM; IC90 [4]: 4800 nM; IC90 [5]: 300 nM; IC90 [6]: 900 nM; IC90 [7]: 1200 nM; IC90 [8]: 700 nM; IC90 [9]: 700 nM; IC90 [10]: 1400 nM
Nc1nc(O)c2ncn(CCC(CO)CO)c2n1 [PENCICLOVIR] | 6400 nM | 6400 nM | IC90 [11]: 500 nM; IC90 [12]: 600 nM; IC90 [13]: 600 nM; IC90 [14]: 1300 nM; IC90 [15]: 900 nM; IC90 [16]: 800 nM; IC90 [17]: 900 nM; IC90 [18]: 1100 nM
COC(=O)CC(CO)CCn1cnc2c(O)nc(N)nc21 (configuration not stated) | 31000 nM | 81000 nM | 
CCCCCCCCCCCCCCCOC(=O)CC(CO)CCn1cnc2c(O)nc(N)nc21 (configuration not stated) | 128000 nM | 33000 nM | 
COc1nc(N)nc2c1ncn2CCC(CO)CO | 236000 nM | > 250000 nM | 
CCCCCOC(=O)CC(CO)CCn1cnc2c(O)nc(N)nc21 (configuration not stated) | 15000 nM | 6000 nM | 
Nc1nc(O)c2ncn(CCC(CC(=O)O)CC(=O)O)c2n1 | 10000 nM | 5800 nM | 

Source: ChEMBL document CHEMBL1123836, “Synthesis and antiviral activity of 9-[4-hydroxy-3-(hydroxymethyl)but-1-yl]purines” (J Med Chem, 1987)
